Assay results as given in ChEMBL document CHEMBL1145477, “Activity of T-1106 in a hamster model of yellow Fever virus infection” (Antimicrob Agents Chemother, 2007).
Calls of active or inactive are those of the source. The calls are words filed in the database; no cut-off is given here.

Columns and labels:
Yellow fever virus [1] = assay: Antiviral activity against YFV Jimenez infected in Syrian golden hamster assessed as mean day to death after 21 days post-infection at 10 mg/kg, ip bid for 7 days; format: functional; settings: route intraperitoneal
Yellow fever virus [2] = assay: Antiviral activity against YFV Jimenez infected in Syrian golden hamster liver assessed as weight change at 100 mg/kg/day, ip bid for 8 days administered after 1 day post-infection; format: functional; settings: route intraperitoneal
Yellow fever virus [3] = assay: Antiviral activity against YFV Jimenez infected in Syrian golden hamster liver assessed as mean day to death at 100 mg/kg/day, ip bid for 8 days administered after 4 day post-infection; format: functional; settings: route intraperitoneal
Yellow fever virus [4] = assay: Antiviral activity against YFV Jimenez infected in Syrian golden hamster liver assessed as weight change at 100 mg/kg/day, ip bid for 8 days administered after 3 days post-infection; format: functional; settings: route intraperitoneal
Yellow fever virus [5] = assay: Antiviral activity against YFV Jimenez infected in Syrian golden hamster liver assessed as weight change at 100 mg/kg/day, ip bid for 8 days administered after 2 days post-infection; format: functional; settings: route intraperitoneal
Yellow fever virus [6] = assay: Antiviral activity against YFV Jimenez infected in Syrian golden hamster assessed as mean day to death after 21 days post-infection at 100 mg/kg, po bid for 7 days; format: functional
Yellow fever virus [7] = assay: Antiviral activity against YFV Jimenez infected in Syrian golden hamster liver assessed as survival at 100 mg/kg/day, ip bid for 8 days administered after 1 day post-infection; format: functional, organism-based
Yellow fever virus [8] = assay: Antiviral activity against YFV Jimenez infected in Syrian golden hamster liver assessed as alanine aminotransferase at 100 mg/kg/day, ip bid for 8 days administered after 1 day post-infection; format: functional; settings: route intraperitoneal
How it was run: (§1)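 YFV (Jimenez)-infected female hamsters were treated b.i.d. i.p. or p.o. Serum was drawn by ocular sinus at 6 dpi. ALT was read with a colorimetric kit adapted to microplates: substrate plus serum for 30 min at 37°C, then colour reagent and developer, absorbance at 505 nm. Values are IU/liter against saline controls.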

Yellow fever virus [9] = assay: Antiviral activity against YFV Jimenez infected in Syrian golden hamster liver assessed as mean day to death at 100 mg/kg/day, ip bid for 8 days administered after 2 days post-infection; format: functional; settings: route intraperitoneal
Yellow fever virus [10] = assay: Antiviral activity against YFV Jimenez infected in Syrian golden hamster assessed as mean day to death after 21 days post-infection at 32 mg/kg, ip bid for 7 days; format: functional; settings: route intraperitoneal
Yellow fever virus [11] = assay: Antiviral activity against YFV Jimenez infected in Syrian golden hamster liver assessed as survival at 100 mg/kg/day, ip bid for 8 days administered after 3 days post-infection; format: functional, organism-based
Yellow fever virus [12] = assay: Antiviral activity against YFV Jimenez infected in Syrian golden hamster assessed as mean day to death after 21 days post-infection at 32 mg/kg, po bid for 7 days; format: functional
Yellow fever virus [13] = assay: Antiviral activity against YFV infected in african green monkey Vero cells assessed as reduction in cytopathic effect after 6 days; format: functional, organism-based; settings: 144 h
How it was run: (§2)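 Jimenez hamster-adapted YFV at 10 CCID50/well on Vero or CV-1 monolayers; seven drug concentrations added 5–10 min before virus; 37°C for 6 days. CPE scored microscopically, then neutral red uptake (0.34% dye, 2 h, eluted and quantified). EC50 derived; CC50 from uninfected drug-treated cells; SI = CC50/EC50.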

Yellow fever virus [14] = assay: Antiviral activity against YFV Jimenez infected in Syrian golden hamster assessed as serum alanine aminotransferase at 100 mg/kg, po bid for 7 days; format: functional; how it was run: as §1
Yellow fever virus [15] = assay: Antiviral activity against YFV Jimenez infected in Syrian golden hamster liver assessed as mean day to death at 100 mg/kg/day, ip bid for 8 days administered after 3 days post-infection; format: functional; settings: route intraperitoneal
Syrian golden hamster = assay: Toxicity in YFV infected Syrian golden hamster assessed as survival of animals at 100 mg/kg/day, ip bid for 7 days; format: organism-based, Mesocricetus auratus; set-up: route intraperitoneal; settings: in vivo, 168 h
How it was run: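 Female Syrian golden hamsters (~100 g), toxicity-control groups of three, sham-infected. Drug suspended in saline or 0.4% carboxymethyl cellulose, given i.p. b.i.d. 12 h apart from −4 h through 7 days. Mortality checked daily; weight taken at 0, 3 and 6 dpi, with change taken as 3-to-6 dpi difference.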

Yellow fever virus [16] = assay: Antiviral activity against YFV Jimenez infected in Syrian golden hamster assessed as survival of animal at 100 mg/kg, po for 7 days; format: functional, organism-based; set-up: dose 100 mg/kg
Yellow fever virus [17] = assay: Antiviral activity against YFV Jimenez infected in Syrian golden hamster assessed as weight change at 100 mg/kg, po bid for 7 days; format: functional
Yellow fever virus [18] = assay: Antiviral activity against YFV Jimenez infected in Syrian golden hamster liver assessed as alanine aminotransferase at 100 mg/kg/day, ip bid for 8 days administered after 3 days post-infection; format: functional; settings: route intraperitoneal; how it was run: as §1
Yellow fever virus [19] = assay: Antiviral activity against YFV Jimenez infected in Syrian golden hamster liver assessed as alanine aminotransferase at 100 mg/kg/day, ip bid for 8 days administered after 2 days post-infection; format: functional; settings: route intraperitoneal; how it was run: as §1
Yellow fever virus [20] = assay: Antiviral activity against YFV Jimenez infected in Syrian golden hamster assessed as weight change at 32 mg/kg, po bid for 7 days; format: functional
[21] = Selectivity index, ratio of CC50 for african green monkey CV1 cells to EC50 for YFV infected in CV1 cells; format: functional, CV-1; how it was run: as §2
Yellow fever virus [22] = assay: Antiviral activity against YFV Jimenez infected in Syrian golden hamster assessed as weight change at 10 mg/kg, ip bid for 7 days; format: functional; settings: route intraperitoneal
Yellow fever virus [23] = assay: Antiviral activity against YFV Jimenez infected in Syrian golden hamster liver assessed as survival at 100 mg/kg/day, ip bid for 8 days administered after 2 days post-infection; format: functional, organism-based
[24] = Selectivity index, ratio of CC50 for african green monkey Vero cells to EC50 for YFV infected in Vero cells; format: functional; how it was run: as §2
Yellow fever virus [25] = assay: Antiviral activity against YFV Jimenez infected in Syrian golden hamster liver treated 4 hrs before viral challenge assessed as weight change at 100 mg/kg/day, ip bid for 8 days; format: functional; settings: route intraperitoneal

With `NC(=O)c1nccn([C@@H]2O[C@H](CO)[C@@H](O)[C@H]2O)c1=O` the Activity (Yellow fever virus [1]) was 8 days, the Activity (Yellow fever virus [2]) was 6.1 g and the Activity (Yellow fever virus [3]) was 6 days. The Activity (Yellow fever virus [4]) was 2.9 g, the Activity (Yellow fever virus [5]) was 6.3 g and the Activity (Yellow fever virus [6]) was over 21 days. For the same compound, the Activity (Yellow fever virus [7]) was “Active”, the Activity (Yellow fever virus [8]) was 56 IU/L and the Activity (Yellow fever virus [9]) was over 21 days. For the same compound, the Activity (Yellow fever virus [10]) was over 21 days, the Activity (Yellow fever virus [11]) was “Active” and the Activity (Yellow fever virus [12]) was over 21 days. It also gave an EC50 (Yellow fever virus [13]) of over 100 µg/mL, an Activity (Yellow fever virus [14]) of 56 IU/L and an Activity (Yellow fever virus [15]) of over 21 days. For the same compound, the Activity (Syrian golden hamster) was “Non-toxic”, the Activity (Yellow fever virus [16]) was “Active” and the Activity (Yellow fever virus [17]) was 6.3 g. It also gave an Activity (Yellow fever virus [18]) of 79 IU/L, an Activity (Yellow fever virus [19]) of 57 IU/L and an Activity (Yellow fever virus [20]) of 4.4 g. For the same compound, the “Ratio CC50/EC50” value [21] was 1, the Activity (Yellow fever virus [22]) was -1.8 g and the Activity (Yellow fever virus [23]) was “Active”. For the same compound, the “Ratio CC50/EC50” value [24] was 1 and the Activity (Yellow fever virus [25]) was 6 g.
